Results from different studies.
Each line is one published result; the experiments were not run side by side. In brackets after ≈: the same amount, converted by molar mass.
Organism: Cryptococcus neoformans

SMILES	assay	test system	conditions	measurement	result
CCCCC[C@H]1CN(c2cccc(OC(F)(F)F)c2)C(=O)CN1Cc1cncn1Cc1ccc(Br)cc1	microbial growth, broth dilution			MIC	3 to 6 µM
Cc1ccccc1C(=O)NN=Cc1ccc(O)c(Br)c1	microbial growth, broth dilution			MIC	1 µg/mL
CCCC[C@H]1CN(c2cccc(OC(F)(F)F)c2)C(=O)CN1Cc1cncn1Cc1ccc(C(F)(F)F)cc1	microbial growth, broth dilution			MIC	3 to 6 µM
C[C@@H]1[C@H](O)[C@@H](C)/C=C/C=C/C=C/C=C/C=C/C=C/C=C/[C@H](O[C@@H]2O[C@H](C)[C@@H](O)[C@H](N)[C@@H]2O)C[C@@H]2O[C@](O)(C[C@@H](O)C[C@@H](O)[C@H](O)CC[C@@H](O)C[C@@H](O)CC(=O)O[C@H]1C)C[C@H](O)[C@H]2C(=O)O	microbial growth, broth dilution			MIC	0.6 µg/mL
C[C@@H]1[C@H](O)[C@@H](C)/C=C/C=C/C=C/C=C/C=C/C=C/C=C/[C@H](O[C@@H]2O[C@H](C)[C@@H](O)[C@H](N)[C@@H]2O)C[C@@H]2O[C@](O)(C[C@@H](O)C[C@@H](O)[C@H](O)CC[C@@H](O)C[C@@H](O)CC(=O)O[C@H]1C)C[C@H](O)[C@H]2C(=O)O	microbial growth	ATCC90113		IC50	0.45 µg/mL (≈ 0.487 µM)
CCCC[C@H]1CN(c2cccc(OC(F)(F)F)c2)C(=O)CN1Cc1cncn1Cc1ccc(Cl)cc1	microbial growth, broth dilution			MIC	3 to 6 µM
CCCCCC[C@H]1C(=O)O[C@H](C)[C@H](NC(=O)c2cccc(NC=O)c2O)C(=O)O[C@@H](C)[C@@H]1OC(=O)CC(C)C	microbial growth			MIC80	2 µM (≈ 1.1 µg/mL)
CCCSc1ccc2nc(NC(=O)OC)[nH]c2c1	microbial growth, broth dilution		72 h, clinical isolate	IC90	2500 nM
Cc1c(O)c(=O)ccn1C	microbial growth, broth dilution		48 h	MIC	> 100 µM
O=C(NN=Cc1ccc(O)c(Br)c1)c1cccc(Br)c1	microbial killing			MFC	1.2 µg/mL (≈ 3.01 µM)
Cl.O[C@]12C=C(c3nccc4c3[nH]c3ccccc34)[C@@H]3CCN(CCCC/C=C\CC1)C[C@@]31C[C@@H]3/C=C\CCCCN3[C@H]12	microbial growth	ATCC90113		IC50	1.04 µg/mL
